Results as given in ChEMBL document CHEMBL1629536, “Incorporation of piperazino functionality into 1,3-disubstituted urea as the tertiary pharmacophore affording potent inhibitors of soluble epoxide hydrolase with improved pharmacokinetic properties” (J Med Chem, 2010).
≈ marks a conversion by molar mass, not a printed value.

Assays:
[1] = Solubility in sodium phosphate buffer at 0.1 M pH 7.4 at 25 degC; assay type: physicochemical
[2] = molecular target: T1, Bifunctional epoxide hydrolase 2 (Homo sapiens, UniProt P34913); test: Inhibition of human recombinant soluble epoxide hydrolase expressed in baculovirus expression system by fluorimetric assay
T1 sequence (P34913 whole entry): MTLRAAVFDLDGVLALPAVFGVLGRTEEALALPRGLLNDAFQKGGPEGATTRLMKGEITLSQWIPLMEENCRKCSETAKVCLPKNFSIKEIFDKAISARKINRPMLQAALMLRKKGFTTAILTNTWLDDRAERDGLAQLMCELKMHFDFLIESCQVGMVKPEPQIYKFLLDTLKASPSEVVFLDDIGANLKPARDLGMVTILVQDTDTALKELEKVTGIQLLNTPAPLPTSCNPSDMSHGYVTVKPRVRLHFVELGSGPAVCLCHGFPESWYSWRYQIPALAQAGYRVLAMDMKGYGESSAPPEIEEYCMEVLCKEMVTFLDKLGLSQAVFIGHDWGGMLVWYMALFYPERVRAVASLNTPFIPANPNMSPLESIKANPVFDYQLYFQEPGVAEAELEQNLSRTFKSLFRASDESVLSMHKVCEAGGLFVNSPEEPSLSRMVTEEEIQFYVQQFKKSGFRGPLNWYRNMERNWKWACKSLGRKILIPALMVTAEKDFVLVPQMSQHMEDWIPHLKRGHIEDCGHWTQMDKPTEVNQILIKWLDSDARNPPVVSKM

[3] = AUC in mouse at 5 mg/kg, po; assay type: ADME, organism-based; design: dose 5 mg/kg, route oral; settings: plasma
Procedure, shortened: (§1)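 Mice dosed by oral gavage at 5 mg/kg in oleic oil triglyceride containing 3% EtOH. Tail-vein blood was sampled before dosing and at 30, 60, 90, 120, 240, 450, 600 and 1440 min, then centrifuged at 3000 rpm, 4°C, 10 min. Plasma was analysed by LC/MS/MS. AUC and t1/2 came from noncompartmental fitting of the concentration-time data.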

[4] = Cmax in mouse at 5 mg/kg, po; assay type: ADME, organism-based; design: dose 5 mg/kg, route oral; settings: in vivo
[5] = (§2) Half life in mouse at 5 mg/kg, po; assay type: ADME, organism-based; design: dose 5 mg/kg, route oral; settings: in vivo; procedure, shortened: as §1
[6] = Tmax in mouse at 5 mg/kg, po; assay type: ADME, organism-based; design: dose 5 mg/kg, route oral; settings: in vivo
Mus musculus = test: as §2; assay type: ADME, organism-based; design: dose 5 mg/kg, route oral; settings: in vivo; procedure, shortened: as §1

Compound	IC50 [2] [nM]	other results
CN1CCN(CCCOc2cccc(NC(=O)NC34CC5CC(CC(C5)C3)C4)c2)CC1	23.1	solubility [1]: 2210 µg/mL (≈ 5180 µM)
CC(=O)N1CCN(CCCOc2cccc(NC(=O)NC34CC5CC(CC(C5)C3)C4)c2)CC1	3.6	solubility [1]: 340 µg/mL (≈ 748 µM); AUC [3]: 0.185 µM·h; Cmax [4]: 32 nM; half-life [5]: 8 h; Tmax [6]: 0.5 h
CN1CCN(CCCOc2ccc(NC(=O)NC34CC5CC(CC(C5)C3)C4)cc2)CC1	17.9	
CC(C)(C)OC(=O)N1CCN(C(=O)CCCOc2cccc(NC(=O)NC34CC5CC(CC(C5)C3)C4)c2)CC1	21.5	
O=C(Nc1cccc(OCCCN2CCNCC2)c1)NC12CC3CC(CC(C3)C1)C2	27.2	solubility [1]: 810 µg/mL (≈ 1960 µM)
CN1CCN(CCOc2cccc(NC(=O)NC34CC5CC(CC(C5)C3)C4)c2)CC1	7.8	
CC(=O)N1CCN(CCCCCOc2cccc(NC(=O)NC34CC5CC(CC(C5)C3)C4)c2)CC1	2.8	
CC(C)(C)OC(=O)N1CCN(CCCCOc2cccc(NC(=O)NC34CC5CC(CC(C5)C3)C4)c2)CC1	7.1	solubility [1]: 2780 µg/mL (≈ 5280 µM); AUC [3]: 0.085 µM·h; Cmax [4]: 6 nM; half-life [5]: 59 h; Tmax [6]: 9 h
Cc1ccc(S(=O)(=O)N2CCN(CCCCOc3cccc(NC(=O)NC45CC6CC(CC(C6)C4)C5)c3)CC2)cc1	3.3	
CC(=O)N1CCN(C(=O)CCCOc2cccc(NC(=O)NC34CC5CC(CC(C5)C3)C4)c2)CC1	5.4	
CC(C)(C)OC(=O)N1CCN(CCCOc2cccc(NC(=O)NC34CC5CC(CC(C5)C3)C4)c2)CC1	2.9	solubility [1]: 540 µg/mL (≈ 1050 µM); AUC [3]: 0.1 µM·h; Cmax [4]: 6 nM; half-life [5]: 23 h; Tmax [6]: 0.5 h
CC(=O)N1CCN(CCCOc2ccccc2NC(=O)NC23CC4CC(CC(C4)C2)C3)CC1	994	solubility [1]: 1780 µg/mL (≈ 3920 µM)
CC(C)(C)OC(=O)N1CCN(CCCOc2ccccc2NC(=O)NC23CC4CC(CC(C4)C2)C3)CC1	39.4	
O=C(Nc1cccc(OCCCCN2CCNCC2)c1)NC12CC3CC(CC(C3)C1)C2	14.8	
CC(C)(C)OC(=O)N1CCN(CCCCCOc2cccc(NC(=O)NC34CC5CC(CC(C5)C3)C4)c2)CC1	11.7	
O=C(Nc1cccc(OCCCCCN2CCNCC2)c1)NC12CC3CC(CC(C3)C1)C2	13.8	
CC(=O)N1CCN(CCCOc2ccc(NC(=O)NC34CC5CC(CC(C5)C3)C4)cc2)CC1	3.3	solubility [1]: 320 µg/mL (≈ 704 µM); AUC [3]: 0.58 µM·h; Cmax [4]: 112 nM; half-life [5]: 6 h; Tmax [6]: 0.5 h
O=C(Nc1cccc(OCCCCN2CCN(C(=O)CCl)CC2)c1)NC12CC3CC(CC(C3)C1)C2	1.4	
O=C(Nc1cccc(OCCN2CCNCC2)c1)NC12CC3CC(CC(C3)C1)C2	67.1	
O=C(Nc1ccccc1OCCCCN1CCNCC1)NC12CC3CC(CC(C3)C1)C2	72800	
CS(=O)(=O)N1CCN(CCCCOc2cccc(NC(=O)NC34CC5CC(CC(C5)C3)C4)c2)CC1	1	solubility [1]: 2970 µg/mL (≈ 5880 µM); AUC [3]: 0.333 µM·h; Cmax [4]: 160 nM; half-life [5]: 3.5 h; Tmax [6]: 0.5 h

Compound	IC50 [2] [nM]	other results
O=C(Nc1ccc(OCCCN2CCNCC2)cc1)NC12CC3CC(CC(C3)C1)C2	156	
CC(=O)N1CCN(CCCCOc2ccccc2NC(=O)NC23CC4CC(CC(C4)C2)C3)CC1	3150	
CC(=O)N1CCN(CCOc2cccc(NC(=O)NC34CC5CC(CC(C5)C3)C4)c2)CC1	6	solubility [1]: 520 µg/mL (≈ 1180 µM)
COc1cc(C(=O)N2CCN(CCCCOc3cccc(NC(=O)NC45CC6CC(CC(C6)C4)C5)c3)CC2)cc(OC)c1OC	9.6	
O=C(Nc1cccc(OCCCCN2CCN(C(=O)c3ccc(C(F)(F)F)cc3)CC2)c1)NC12CC3CC(CC(C3)C1)C2	13.6	
O=C(Nc1cccc(OCCCCN2CCN(C(=O)C(F)(F)F)CC2)c1)NC12CC3CC(CC(C3)C1)C2	1.8	
CN1CCN(CCCCOc2ccc(NC(=O)NC34CC5CC(CC(C5)C3)C4)cc2)CC1	44.8	
CC(C)(C)OC(=O)N1CCN(CCCCOc2ccc(NC(=O)NC34CC5CC(CC(C5)C3)C4)cc2)CC1	20.1	
O=C(Nc1ccc(OCCCCN2CCNCC2)cc1)NC12CC3CC(CC(C3)C1)C2	126	
CN1CCN(CCCCCOc2cccc(NC(=O)NC34CC5CC(CC(C5)C3)C4)c2)CC1	11.5	
CC(C)(C)OC(=O)N1CCN(CCCOc2ccc(NC(=O)NC34CC5CC(CC(C5)C3)C4)cc2)CC1	14.6	
CC(=O)N1CCN(CCCCOc2cccc(NC(=O)NC34CC5CC(CC(C5)C3)C4)c2)CC1	2.7	solubility [1]: 1820 µg/mL (≈ 3880 µM)
CN1CCN(CCCOc2ccccc2NC(=O)NC23CC4CC(CC(C4)C2)C3)CC1	2880	
CN1CCN(CCCCOc2cccc(NC(=O)NC34CC5CC(CC(C5)C3)C4)c2)CC1	13.3	
O=C(O)CCCCCCCCCCCNC(=O)NC12CC3CC(CC(C3)C1)C2		solubility [1]: < 125 µg/mL; AUC [3]: 0.05 µM·h; t1/2 (Mus musculus): 2.1 h
CC(=O)N1CCN(CCCCOc2ccc(NC(=O)NC34CC5CC(CC(C5)C3)C4)cc2)CC1	7	solubility [1]: 700 µg/mL (≈ 1490 µM); AUC [3]: 0.67 µM·h; Cmax [4]: 84 nM; half-life [5]: 14 h; Tmax [6]: 0.5 h
CN1CCN(CCCCOc2ccccc2NC(=O)NC23CC4CC(CC(C4)C2)C3)CC1	5290	
CC(C)(C)OC(=O)N1CCN(CCOc2cccc(NC(=O)NC34CC5CC(CC(C5)C3)C4)c2)CC1	2.8	
O=C(Nc1cccc(OCCCC(=O)N2CCNCC2)c1)NC12CC3CC(CC(C3)C1)C2	91.4	
CC(C)(C)OC(=O)N1CCN(CCCCOc2ccccc2NC(=O)NC23CC4CC(CC(C4)C2)C3)CC1	16.5	
O=C(Nc1ccccc1OCCCN1CCNCC1)NC12CC3CC(CC(C3)C1)C2	97500	
